The nature of data set [1]: Selectivity index, ratio of IC50 for rat L6 cells to IC50 for Trypanosoma brucei rhodesiense STIB900. The class given is toxicity, cell-based. Conditions: read-out: Ratio IC50. Summed up: (§1)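 SI = IC50 in rat L6 myoblasts / IC50 against the parasite (T. b. rhodesiense STIB900 or P. falciparum K1). Each IC50 is the average of duplicate determinations.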
Data set [2] deals with Trypanosoma brucei rhodesiense. As to the kind of experiment: Antitrypanosomal activity against Trypanosoma brucei rhodesiense STIB900 infected in NMRI mouse assessed as mean survival days at 5 mg/kg, ip administered for 4 days. It counts as functional. The conditions noted are these: route intraperitoneal. The method, boiled down:
(§2)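 Female NMRI mice, acute infection model with T. b. rhodesiense STIB900. Compound given as a single daily dose for four days, intraperitoneally or orally. Cure means survival to 60 days post-infection without parasitaemia relapse. Mean survival recorded in days.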

In data set [3] the test system is Trypanosoma brucei rhodesiense. As to the kind of experiment: Antitrypanosomal activity against Trypanosoma brucei rhodesiense STIB900 after 72 hrs by Alamar blue assay. Conditions: STIB900, 72 h. The class given is functional, organism-based. For orientation: Alamar Blue is a resazurin reagent that responds to reducing activity.
The nature of data set [4]: Selectivity index, ratio of IC50 for rat L6 cells to IC50 for amastigotes of Leishmania donovani. It counts as toxicity, cell-based. Conditions: read-out: Ratio IC50. Summed up:
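SI = IC50 in rat L6 myoblasts / IC50 against L. donovani MHOM/SD/62/IS-CL2D axenic amastigotes. The amastigote IC50 is the average of at least two determinations; the L6 IC50 is the average of duplicates.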

The test system of data set [5] is Trypanosoma brucei rhodesiense. Nature of the data set: Antitrypanosomal activity against Trypanosoma brucei rhodesiense STIB900 infected in NMRI mouse assessed as cured animal at 5 mg/kg, ip administered for 4 days. The class given is functional, organism-based. Set-up: dose 5 mg/kg. The method, boiled down:
(§3)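 Acute model in female NMRI mice infected with T. b. rhodesiense STIB900. Single daily doses given for four days, intraperitoneally or orally. Mice surviving 60 days post-infection without parasitaemia relapse counted as cured; result reported as cured/infected out of 4 mice per group, with mean survival in days.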

Another data set concerns L6. As to the kind of experiment: Cytotoxicity against rat L6 cells after 72 hrs by Alamar blue assay. The class given is cell-based. The conditions noted are these: L6, 72 h. The method, boiled down:
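Rat L6 myoblast cells; cytotoxic IC50 taken as the average of duplicate determinations.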

In another data set the test system is Leishmania donovani. As to the kind of experiment: Antileishmanial activity against amastigotes of Leishmania donovani MHOM/SD/62/IS-CL2D. The class given is functional, organism-based. The method, boiled down:
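Axenic amastigotes of L. donovani MHOM/SD/62/IS-CL2D; IC50 taken as the average of at least two determinations.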

For the next data set, the system named is Plasmodium falciparum. Nature of the data set: Antiplasmodial activity against chloroquine-resistant Plasmodium falciparum K1. The class given is functional, organism-based. The method, boiled down: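 Chloroquine-resistant K1 strain tested in vitro. IC50 is the average of duplicate determinations.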
Data set [6] is described as follows: Selectivity index, ratio of IC50 for rat L6 cells to IC50 for chloroquine-resistant Plasmodium falciparum K1. It counts as toxicity, cell-based. Conditions: read-out: Ratio IC50. The method, boiled down: as §1
Data set [7] has as its system Trypanosoma brucei rhodesiense. As to the kind of experiment: Antitrypanosomal activity against Trypanosoma brucei rhodesiense STIB900 infected in NMRI mouse assessed as cured animal at 25 mg/kg, po administered for 4 days. It counts as functional, organism-based. Further details: dose 25 mg/kg. Summed up:
as §3

The subject of data set [8] is Trypanosoma brucei rhodesiense. As to the kind of experiment: Antitrypanosomal activity against Trypanosoma brucei rhodesiense STIB900 infected in NMRI mouse assessed as mean survival days at 25 mg/kg, po administered for 4 days. The class given is functional. Summed up: as §2

Broadly, the IC50 is the concentration that gives 50% inhibition. A low value points to inhibition by little substance.

Each structure is given as a SMILES string. Calls of active or inactive are those of the source. No cut-off for these calls is given here.

With `COc1cc(C(=N)N)cc(Br)c1OCc1cccc(C(=N)N)c1.Cl.Cl`, the selectivity ratio was 4070 in data set [1], below 2 in data set [4] and 747 in data set [6]. In data set [2], the MSD was above 45.75 days. Also, the half-maximal inhibitory concentration (IC50) was determined as 5 nM in [3], 21600 nM in the data set with L6, 11400 nM in the data set on Leishmania donovani and 28.9 nM in the data set with Plasmodium falciparum. For the same compound, the result in [5] was inactive.
Regarding `N=C(N)c1ccc(COc2c(I)cc(C(=N)N)cc2I)cc1`, the figures for the selectivity ratio in [1], in [4] and in [6] were 1170, 9 and 746, respectively. Also, the MSD in [2] came to 24.5 days. The 50% inhibitory concentration (IC50) came to 12 nM in data set [3], 13800 nM with L6, 1600 nM in the data set with Leishmania donovani and 19 nM with Plasmodium falciparum. The result in data set [5] was inactive.
As for `N=C(N)c1ccc(COc2cccc(C(=N)N)c2)cc1`, the selectivity ratio in data set [1] was 694; in data set [4] it was below 1; in data set [6], 99. The MSD in data set [2] is 19 days. For the same compound, the IC50 in data set [3] was found to be 28 nM; with L6, 19300 nM; in the data set with Leishmania donovani, 42100 nM; in the data set on Plasmodium falciparum it was 195 nM. The result in data set [5] was inactive.
As for `N=C(N)c1ccc(COc2ccc(C(=N)N)cc2)cc1`, the results for the selectivity ratio in [1], in data set [4] and in [6] were 77, below 14 and 89, respectively. For the same compound, the MSD in data set [2] turned out to be 22.5 days. The IC50 was 91 nM in data set [3], 6960 nM with L6, 8770 nM in the data set with Leishmania donovani and 78 nM in the data set on Plasmodium falciparum. In addition, the result in data set [5] was inactive.
Turning to `N=C(N)c1cccc(COc2c(I)cc(C(=N)N)cc2I)c1`, the selectivity ratio was found to be 5680 in data set [1], 14 in [4] and 291 in [6]. Further, the MSD in data set [2] was 21.25 days. Further, the IC50 in [3] is 3 nM; in the data set with L6, 19300 nM; in the data set on Leishmania donovani, 1390 nM; in the data set with Plasmodium falciparum it was 66.4 nM. In addition, the result in data set [5] was inactive.
On to `COc1cc(C(=N)N)cc(I)c1OCc1cccc(C(=N)N)c1.Cl`, for which the selectivity ratio in data set [1] amounted to 6210; in data set [4], 3; in data set [6], 760. Moreover, in data set [2], the MSD stood at 35.75 days. Also, the IC50 in data set [3] is 3 nM; in the data set with L6, 18600 nM; in the data set on Leishmania donovani, 6010 nM; with Plasmodium falciparum, 24.5 nM. Besides, in data set [5], the outcome was inactive.
Consider `COc1cc(C(=N)N)ccc1OCc1cccc(C(=N)N)c1`, for which the selectivity ratio in [1] is 4400; in data set [4], 3; in data set [6], 2760. Also, the MSD in data set [2] amounted to 22 days. The IC50 in data set [3] was determined as 19 nM; with L6, 85400 nM; in the data set with Leishmania donovani, 28600 nM; in the data set on Plasmodium falciparum, 31 nM. For the same compound, in [5], the outcome was inactive.
For `COc1cc(C(=N)N)cc(OC)c1OCc1cccc(C(=N)N)c1.Cl.Cl`, the selectivity ratio is 524 in data set [1], below 1 in data set [4] and 416 in data set [6]. Besides, the MSD in [2] amounted to 16.25 days. The IC50 in data set [3] was 183 nM; in the data set with L6 it was 96000 nM; in the data set with Leishmania donovani it was above 100000 nM; in the data set with Plasmodium falciparum, 231 nM. The result in data set [5] was inactive.
With `COc1cc(/C(N)=N/O)cc(Br)c1OCc1cccc(/C(N)=N/O)c1.Cl.Cl`, the selectivity ratio in data set [1] was below 1; in data set [4] it was below 1; in data set [6], below 3. Besides, the IC50 in [3] was 87900 nM; in the data set with L6, 28900 nM; in the data set on Leishmania donovani, above 100000 nM; in the data set on Plasmodium falciparum, above 10400 nM. In addition, the result in data set [7] was inactive. Besides, the MSD in data set [8] was determined as 31.75 days.
